According to article PMC3149845 (The Journal of neuroscience : the official journal of the …, 2011):
“Also recorded” adds a separate entry of the source. Peptide text beside a SMILES is read from it.

Columns and labels:
Settings in all cases: aspartame 10mM, neotame 1mM, sucralose 2 mM; compared with hTas1R2/hTas1R3
[1] = molecular target: sm(1–567)hTas1R2 + hTas1R3 (Saimiri sciureus, UniProt A3QP08, A682V/A736V/D779S/E587Q/F759L/F793L/I713V/L619P/L692M/M590I/M711T/N698S/S673P/S691G/T687I/T705P/V634L/V653A/V677M/V777A); assay: Ca2+ mobilization, chimera receptor; type: cell-based, human/squirrel monkey
hTas1R2:S40T+hTas1R3 = molecular target: T1, hTas1R2:S40T+hTas1R3 (Homo sapiens, UniProt Q8TE23, S40T); assay: Ca2+ mobilization, mutated human receptor; type: cell-based
T1 sequence (Q8TE23 20-839 S40T): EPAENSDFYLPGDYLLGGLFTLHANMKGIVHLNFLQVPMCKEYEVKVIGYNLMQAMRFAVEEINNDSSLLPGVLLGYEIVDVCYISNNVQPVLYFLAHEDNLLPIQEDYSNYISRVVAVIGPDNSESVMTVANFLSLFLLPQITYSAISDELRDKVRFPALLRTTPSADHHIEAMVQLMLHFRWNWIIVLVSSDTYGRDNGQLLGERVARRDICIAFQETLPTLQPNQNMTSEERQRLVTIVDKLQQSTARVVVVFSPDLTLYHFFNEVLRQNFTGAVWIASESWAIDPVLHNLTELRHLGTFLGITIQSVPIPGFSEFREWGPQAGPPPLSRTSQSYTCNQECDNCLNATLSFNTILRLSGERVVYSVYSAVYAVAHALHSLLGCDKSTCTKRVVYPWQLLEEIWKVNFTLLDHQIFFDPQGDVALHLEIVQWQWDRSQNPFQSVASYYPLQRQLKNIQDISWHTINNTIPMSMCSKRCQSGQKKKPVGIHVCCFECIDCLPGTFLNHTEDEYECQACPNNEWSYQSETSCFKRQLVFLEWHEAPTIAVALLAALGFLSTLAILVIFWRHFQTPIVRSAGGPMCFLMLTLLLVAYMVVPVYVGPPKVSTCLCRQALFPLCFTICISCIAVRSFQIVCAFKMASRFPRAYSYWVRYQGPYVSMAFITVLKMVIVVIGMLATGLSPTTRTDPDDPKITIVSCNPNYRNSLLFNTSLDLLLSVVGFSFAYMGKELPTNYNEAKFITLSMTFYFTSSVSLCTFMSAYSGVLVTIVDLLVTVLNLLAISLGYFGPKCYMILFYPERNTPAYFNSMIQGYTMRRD
T1 sequence (Q7RTX0 21-852 partner): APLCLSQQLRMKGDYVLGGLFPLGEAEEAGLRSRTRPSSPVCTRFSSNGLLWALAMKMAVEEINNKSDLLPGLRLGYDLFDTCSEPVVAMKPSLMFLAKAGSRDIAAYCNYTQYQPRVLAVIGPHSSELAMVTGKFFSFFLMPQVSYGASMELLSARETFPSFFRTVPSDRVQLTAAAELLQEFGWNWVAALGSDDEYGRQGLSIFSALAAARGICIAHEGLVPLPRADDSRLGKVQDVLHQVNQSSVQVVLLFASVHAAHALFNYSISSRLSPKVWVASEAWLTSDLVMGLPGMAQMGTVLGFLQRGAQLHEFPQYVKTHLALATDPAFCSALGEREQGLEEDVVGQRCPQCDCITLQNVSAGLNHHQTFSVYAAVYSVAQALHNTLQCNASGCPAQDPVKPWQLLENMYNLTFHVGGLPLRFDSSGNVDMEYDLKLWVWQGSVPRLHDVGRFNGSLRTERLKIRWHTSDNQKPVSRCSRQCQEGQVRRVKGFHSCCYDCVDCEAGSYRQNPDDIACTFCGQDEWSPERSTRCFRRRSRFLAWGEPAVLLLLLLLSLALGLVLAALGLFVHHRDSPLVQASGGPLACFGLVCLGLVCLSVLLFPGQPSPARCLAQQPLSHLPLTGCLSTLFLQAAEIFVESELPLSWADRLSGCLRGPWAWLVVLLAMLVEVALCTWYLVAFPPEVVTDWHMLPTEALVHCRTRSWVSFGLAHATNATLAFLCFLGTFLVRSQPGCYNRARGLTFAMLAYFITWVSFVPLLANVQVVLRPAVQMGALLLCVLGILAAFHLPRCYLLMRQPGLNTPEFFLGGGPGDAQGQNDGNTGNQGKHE
Procedure, shortened: (§1)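 HEK293E cells grown at 37°C in Opti-MEM with 5% FBS and seeded at 50,000/well. Cells co-lipofected with Tas1R plasmids and Gα16-gust44 (0.06 μg each per well); medium changed at 20 h, assayed 24 h later. Cells loaded 1 h with Fluo-4 AM in HEPES-buffered HBSS. Tastant added at 30 s; fluorescence (ex 488/em 525 nm) read every 2 s for 150 s more. ΔF/F normalised to human receptor maximal sucralose response; mean ± SEM, three independent experiments.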

[2] = molecular target: T2, h(1–572)smTas1R2 + hTas1R3 (Homo sapiens, UniProt Q8TE23, A658V/A782V/G696S/I595M/I692T/L639V/L764F/L798F/M682V/M697L/P624L/P678S/P710T/Q592E/S703N/S784D/T716M/V687A/V718I/V741A); assay: Ca2+ mobilization, chimera receptor; type: cell-based, human/squirrel monkey
T2 sequence (Q8TE23 20-839 Q592E/I595M/P624L/L639V/A658V/P678S/M682V/V687A/I692T/G696S/M697L/S703N/P710T/T716M/V718I/V741A/L764F/A782V/S784D/L798F): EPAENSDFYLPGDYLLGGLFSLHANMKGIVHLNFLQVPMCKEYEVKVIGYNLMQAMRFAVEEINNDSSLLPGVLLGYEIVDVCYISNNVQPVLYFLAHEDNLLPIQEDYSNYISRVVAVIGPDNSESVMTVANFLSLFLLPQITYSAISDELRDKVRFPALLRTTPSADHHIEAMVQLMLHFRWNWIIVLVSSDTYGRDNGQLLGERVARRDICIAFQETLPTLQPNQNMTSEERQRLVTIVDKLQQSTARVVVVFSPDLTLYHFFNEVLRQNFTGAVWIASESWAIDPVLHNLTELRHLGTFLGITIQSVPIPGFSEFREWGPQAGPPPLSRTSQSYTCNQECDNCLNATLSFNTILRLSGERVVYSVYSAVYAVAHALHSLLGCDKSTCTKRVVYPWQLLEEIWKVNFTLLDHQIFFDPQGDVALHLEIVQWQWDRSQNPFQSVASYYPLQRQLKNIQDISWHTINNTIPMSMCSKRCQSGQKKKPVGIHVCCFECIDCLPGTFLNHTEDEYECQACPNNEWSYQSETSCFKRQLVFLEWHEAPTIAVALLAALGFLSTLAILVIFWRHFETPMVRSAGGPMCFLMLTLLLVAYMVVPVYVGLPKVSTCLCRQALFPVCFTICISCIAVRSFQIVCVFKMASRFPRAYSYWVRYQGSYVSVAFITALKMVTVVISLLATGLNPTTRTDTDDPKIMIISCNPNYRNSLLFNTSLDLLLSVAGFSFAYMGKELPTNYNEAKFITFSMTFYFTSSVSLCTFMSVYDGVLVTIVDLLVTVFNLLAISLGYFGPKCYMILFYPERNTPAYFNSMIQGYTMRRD
T2 sequence (Q7RTX0 21-852 partner): T1 sequence (Q7RTX0 21-852 partner)
Procedure, shortened: as §1

Compound | calcium response to sweetener [1] | calcium response to sweetener (hTas1R2:S40T+hTas1R3) | calcium response to sweetener [2]
COC(=O)[C@H](Cc1ccccc1)NC(=O)[C@@H](N)CC(=O)O [aspartame, L-α-aspartly-L-phenylalanine methyl ester] (H-Asp-Phe-OMe) | no responses | abolished | significantly reduced responses; also recorded: significant reduction of the response
OC[C@H]1O[C@H](O[C@]2(CCl)O[C@H](CCl)[C@@H](O)[C@@H]2O)[C@H](O)[C@@H](O)[C@H]1Cl [sucralose] | significant increase of the response | significantly reduced | significant reduction of the response
COC(=O)[C@H](Cc1ccccc1)NC(=O)[C@H](CC(=O)O)NCCC(C)(C)C [neotame] | no responses | did not affect significantly | significantly reduced responses; also recorded: significant reduction of the response
